The results in this text go back to PMC6727982 (ACS chemical neuroscience, 2019).

The structures appear in SMILES notation. Where two headings read alike, the source gives them in different places. Where only a bound is given, the exact number is not on record here.

Data set [1] deals with human GluN1/GluN2B receptors (Homo sapiens, UniProt Q05586+Q13224). The class given is cell-based. As to conditions: for %control at 1 μM, mean (99% CI), GluN2B: 1 μM compound, percent of maximal response to 100 μM glutamate/glycine; for IC50: n = 6−12.
Sequence of human GluN1/GluN2B receptors (Q13224 27-1484, other chains not shown): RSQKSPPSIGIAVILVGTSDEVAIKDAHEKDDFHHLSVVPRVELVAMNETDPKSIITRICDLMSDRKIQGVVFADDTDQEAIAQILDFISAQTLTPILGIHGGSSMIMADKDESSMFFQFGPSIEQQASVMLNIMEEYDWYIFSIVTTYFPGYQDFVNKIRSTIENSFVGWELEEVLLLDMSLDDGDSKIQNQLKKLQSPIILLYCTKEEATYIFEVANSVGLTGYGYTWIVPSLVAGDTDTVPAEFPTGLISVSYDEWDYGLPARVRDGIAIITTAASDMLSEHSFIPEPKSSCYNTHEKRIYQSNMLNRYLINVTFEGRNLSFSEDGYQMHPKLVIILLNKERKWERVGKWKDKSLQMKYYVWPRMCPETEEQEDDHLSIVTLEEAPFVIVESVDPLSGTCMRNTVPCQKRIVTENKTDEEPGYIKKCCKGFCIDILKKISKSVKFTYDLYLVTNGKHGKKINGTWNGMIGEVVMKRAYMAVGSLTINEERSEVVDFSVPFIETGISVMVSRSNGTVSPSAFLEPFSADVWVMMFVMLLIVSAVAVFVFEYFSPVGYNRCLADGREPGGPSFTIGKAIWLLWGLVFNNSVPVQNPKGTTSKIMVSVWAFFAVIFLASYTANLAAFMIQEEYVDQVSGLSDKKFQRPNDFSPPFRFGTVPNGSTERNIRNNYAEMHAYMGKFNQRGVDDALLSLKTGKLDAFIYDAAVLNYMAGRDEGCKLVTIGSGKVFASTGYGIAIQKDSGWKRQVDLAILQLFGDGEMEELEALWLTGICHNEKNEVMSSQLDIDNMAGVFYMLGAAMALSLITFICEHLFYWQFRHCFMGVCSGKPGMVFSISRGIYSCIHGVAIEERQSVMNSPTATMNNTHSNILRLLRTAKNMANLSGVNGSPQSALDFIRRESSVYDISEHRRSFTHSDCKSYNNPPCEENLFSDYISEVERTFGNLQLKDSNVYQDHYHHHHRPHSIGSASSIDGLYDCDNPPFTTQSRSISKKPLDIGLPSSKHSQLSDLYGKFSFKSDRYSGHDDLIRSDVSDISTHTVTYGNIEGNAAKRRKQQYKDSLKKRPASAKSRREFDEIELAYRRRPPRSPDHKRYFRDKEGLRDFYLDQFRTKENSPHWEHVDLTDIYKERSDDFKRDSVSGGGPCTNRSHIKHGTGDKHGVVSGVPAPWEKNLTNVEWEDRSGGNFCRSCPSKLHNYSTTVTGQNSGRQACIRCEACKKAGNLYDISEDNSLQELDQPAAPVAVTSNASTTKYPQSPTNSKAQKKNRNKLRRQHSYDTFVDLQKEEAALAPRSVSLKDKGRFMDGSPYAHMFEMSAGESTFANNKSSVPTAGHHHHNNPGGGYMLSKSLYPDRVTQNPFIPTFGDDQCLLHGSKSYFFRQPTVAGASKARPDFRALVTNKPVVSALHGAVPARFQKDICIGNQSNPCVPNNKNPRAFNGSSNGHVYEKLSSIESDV
For data set [2], the system named is GluN1/GluN2A/GluN2A (2A/2A). The experiment in a line: Inhibition of diheteromeric 2A/2A receptors. Type of data set: cell-based. The conditions noted are these: wild-type 2A/2A, 1 μM compound. The method, boiled down: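 Xenopus laevis stage VI oocytes injected with 5–10 ng receptor cRNA and kept at 15 °C in Barth's medium. Two-electrode voltage clamp run 2–7 days later at room temperature, holding −40 mV, in 90 mM NaCl, 1 KCl, 10 HEPES, 0.5 BaCl2, 0.01 EDTA, pH 7.4. Test compound (20 mM DMSO stock; final DMSO 0.05–0.5%) co-applied with 100 μM glutamate/100 μM glycine. Response given as % of response to agonists alone.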

Data set [3] can be described thus: LogD by shake-flask method with 18F-labeled tracers. Type of data set: physicochemical. The conditions noted are these: pH 7.4.
For data set [4], the target named is GluN2B subunit (Rattus norvegicus, UniProt P35439+Q00960). The experiment in a line: In vitro autoradiography in rat brain sections. Type of data set: binding.
Sequence of GluN2B subunit (Rattus norvegicus, UniProt P35439+Q00960) (Q00960 27-1482, other chains not shown): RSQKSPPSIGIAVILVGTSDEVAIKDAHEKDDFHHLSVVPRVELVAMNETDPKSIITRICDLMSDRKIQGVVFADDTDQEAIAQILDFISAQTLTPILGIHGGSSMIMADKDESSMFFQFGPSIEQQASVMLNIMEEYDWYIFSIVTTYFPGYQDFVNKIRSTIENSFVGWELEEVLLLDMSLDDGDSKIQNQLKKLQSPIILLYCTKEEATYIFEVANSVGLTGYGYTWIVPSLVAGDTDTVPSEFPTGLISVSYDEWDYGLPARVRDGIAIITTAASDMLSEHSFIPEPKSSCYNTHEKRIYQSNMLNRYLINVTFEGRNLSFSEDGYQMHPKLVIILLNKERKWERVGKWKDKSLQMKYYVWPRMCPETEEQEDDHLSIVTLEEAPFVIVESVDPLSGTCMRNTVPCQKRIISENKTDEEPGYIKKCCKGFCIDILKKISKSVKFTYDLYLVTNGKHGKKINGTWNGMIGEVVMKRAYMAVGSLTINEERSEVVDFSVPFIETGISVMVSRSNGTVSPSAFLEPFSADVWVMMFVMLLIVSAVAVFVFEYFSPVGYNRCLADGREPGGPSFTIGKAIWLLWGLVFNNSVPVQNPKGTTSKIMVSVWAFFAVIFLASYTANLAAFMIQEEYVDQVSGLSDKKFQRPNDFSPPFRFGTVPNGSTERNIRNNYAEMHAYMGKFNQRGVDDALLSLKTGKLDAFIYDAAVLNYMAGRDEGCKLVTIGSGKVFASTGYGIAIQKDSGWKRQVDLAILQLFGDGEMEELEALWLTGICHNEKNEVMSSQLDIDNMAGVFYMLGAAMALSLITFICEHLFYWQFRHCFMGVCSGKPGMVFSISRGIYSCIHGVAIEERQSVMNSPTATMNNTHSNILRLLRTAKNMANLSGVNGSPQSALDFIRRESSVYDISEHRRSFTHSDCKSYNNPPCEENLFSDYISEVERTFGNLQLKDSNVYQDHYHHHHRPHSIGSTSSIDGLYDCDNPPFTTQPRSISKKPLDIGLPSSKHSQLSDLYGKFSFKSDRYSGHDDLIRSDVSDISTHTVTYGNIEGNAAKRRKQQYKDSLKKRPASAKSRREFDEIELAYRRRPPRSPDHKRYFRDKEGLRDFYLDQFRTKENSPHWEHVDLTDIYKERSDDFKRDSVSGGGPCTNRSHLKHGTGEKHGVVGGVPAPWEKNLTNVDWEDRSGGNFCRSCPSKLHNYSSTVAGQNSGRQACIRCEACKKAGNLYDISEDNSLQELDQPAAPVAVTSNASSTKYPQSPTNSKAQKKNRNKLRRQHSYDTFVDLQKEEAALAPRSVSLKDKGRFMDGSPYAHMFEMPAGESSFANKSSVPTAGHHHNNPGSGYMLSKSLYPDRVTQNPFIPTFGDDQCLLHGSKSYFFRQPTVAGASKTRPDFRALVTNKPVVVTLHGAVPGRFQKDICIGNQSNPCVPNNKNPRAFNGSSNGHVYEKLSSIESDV
The subject of data set [5] is GluN2B subunit. Description: In vitro autoradiography in NHP brain sections. The class given is binding. As to conditions: self-blocking 13 10 μM. The method, boiled down: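 Brain sections (20 μm) preincubated 20 min in 50 mM Tris-HCl pH 7.4 at room temperature, then incubated 60 min at room temperature with 18F-labelled test compound (37 kBq/mL, 1.58 nM). Self-block: 30 min pretreatment with unlabelled test compound (10 μM, 0.1% DMSO, 1% ethanol in buffer), then cold-buffer wash. Washed, dried, exposed to imaging plates overnight. Regional signal (gray value/unit area) expressed as a ratio to forebrain white matter.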

The nature of data set [6]: Whole body ex vivo biodistribution in mice. The method, boiled down:
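Female CD1 (ICR) mice (8 weeks, 23–27 g) were injected via tail vein with tracer, 740 kBq/100 μL saline containing 5% ethanol. Animals were killed at 2, 10, 30 and 60 min. Organs were removed, weighed and gamma-counted. %ID/g of wet tissue (stomach as %ID/organ) was calculated against diluted aliquots of the injected dose, with decay correction.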

Data set [7] in a line: Radiometabolite analysis in mice. The conditions noted are these: ICR mice, 15 min post injection, n = 2. The class given is in vivo. The method, boiled down: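 Female CD1 (ICR) mice (8 weeks, 23–27 g) received tracer IV via tail vein and were killed at 15 min. Plasma was deproteinized with ice-cold CH3CN, and brain was homogenized in ice-cold CH3CN, with repeated centrifugation at 4 °C. Supernatants were spiked with unlabelled reference and run on C18 radioHPLC (CH3CN/H2O 55/45, 5 mL/min). Fractions were gamma-counted; parent % = parent counts/total counts × 100.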

[8] abbreviates: IC50, mean, 100 μM glutamate/glycine coapplied with increasing concentrations.
Setting [9] is: pIC50, mean (95% CI), 100 μM glutamate/glycine.
Setting [10] is: rat, self-blocking 13 10 μM, n = 3.
Setting [11] is: remained high until 10 min post injection.

As a reminder, the IC50 is the concentration that gives 50% inhibition. A higher IC50 goes with lower potency. As usually defined, the logD is lipophilicity at a set pH, counting ionised and neutral species. Take `COc1cnc(OCc2cn(-c3ccc(F)c(Br)c3)nn2)nc1` [Compound 11, 2-((1-(3-Bromo-4-fluorophenyl)-1H-1,2,3-triazol-4-yl)methoxy)-5-methoxypyrimidine]: the “%control at 1 μM, mean (99% CI), GluN2B” value in data set [1] was 13 (7, 19) %. For the same compound, the IC50 in data set [1] (setting [8]) came out at 19 nM; in data set [1] (setting [9]) it was 19.1 nM. Also, the “sensitivity of 2A/2A responses” value in data set [2] is on record as “insensitive”. In data set [3], this compound yielded a logD of 3.14 ± 0.037.

Regarding `COc1cnc(OCc2cn(-c3ccc(Br)c(F)c3)nn2)nc1` [Compound 12, 2-((1-(4-Bromo-3-fluorophenyl)-1H-1,2,3-triazol-4-yl)methoxy)-5-methoxypyrimidine], the figures for the IC50 in data set [1] (setting [8]) and in data set [1] (setting [9]) were 339 nM and 282 nM, respectively.

With `COc1cnc(OCc2cn(-c3ccc(F)c(C)c3)nn2)nc1` [Compound 13, 2-((1-(4-Fluoro-3-methylphenyl)-1H-1,2,3-triazol-4-yl)methoxy)-5-methoxypyrimidine], the “%control at 1 μM, mean (99% CI), GluN2B” value in data set [1] is 17 (11, 23) %. Besides, the “sensitivity of 2A/2A responses” value in data set [2] is reported as “insensitive”. Also, the log distribution coefficient (logD) in data set [3] is 2.89 ± 0.037.

Regarding `COc1cnc(OCc2cn(-c3ccc(C)c(F)c3)nn2)nc1` [Compound 14, 2-((1-(3-Fluoro-4-methylphenyl)-1H-1,2,3-triazol-4-yl)methoxy)-5-methoxypyrimidine], the IC50 in data set [1] (setting [8]) is 89 nM; in data set [1] (setting [9]) it was 75.9 nM.

Regarding `COc1cnc(OCc2cn(-c3ccc([18F])c(C)c3)nn2)nc1` [[^18F]13, 2-((1-(4-[^18F]fluoro-3-methylphenyl)-1H-1,2,3-triazol-4-yl)methoxy)-5-methoxypyrimidine], the logD in data set [3] amounted to 2.89. The “reduction of uptake by self-blocking” value at GluN2B subunit [4] (rat brain sections, cold compound 13 10 μM) is recorded as ~ 90%. In addition, on GluN2B subunit [4] (setting [10]), the “specific binding, frontal cortex” value was 94%; the “specific binding, hippocampus” value amounted to 94%; the “specific binding, striatum” value is listed as 92%; the “specific binding, thalamus” value worked out at 88%. Also, in the data set on GluN2B subunit [5], the “specific binding, caudate nucleus” value was found to be 79%; the “specific binding, entorhinal cortex” value was 89%; the “specific binding, insular cortex” value is recorded as 82%; the “specific binding, putamen” value is 73%. Further, the “specific binding, thalamus” value in the data set on GluN2B subunit [5] worked out at 53%. Also, the “specific binding, hippocampus” value in the data set on GluN2B subunit [5] (n = 3) was 87%. This compound showed a bone uptake in data set [6] of under 2 %ID/g. In data set [6] (2 min postinjection), the “initial uptake in heart, lung, kidney, liver, and small intestine” value is listed as over 5 % ID/g. The “uptake in heart, lung, kidney, spleen, pancreas, and muscle” value in data set [6] (60 min postinjection) is under 0.6 % ID/g. In addition, the “brain uptake at 2 min (brain2min)” value in data set [6] (i.v., 2 min post injection) came to 3.60 % ID/g. For the same compound, the “brain uptake at 10 min” value in data set [6] (i.v., 10 min post injection) was found to be 0.72 %ID/g. For the same compound, the “brain uptake at 60 min” value in data set [6] (i.v., 60 min post injection) is given as 0.018 % ID/g. In addition, in data set [6] (setting [11]), the liver uptake came out at 20.84 % ID/g and the small intestine uptake is reported as 39.15 % ID/g. In data set [7], the “parent fraction in brain” value was 56.6%, the “parent fraction in liver” value was determined as 5.1% and the “parent fraction in plasma” value is given as 11.8%.
